Results taken from ChEMBL document CHEMBL2331151 (Bioorg Med Chem, 2013).
Blank lines part the entries; values can stand above or below the compound they belong to.

Legend:
[1] = AUC (0 to 24 hrs) in Sprague-Dawley rat at 5 mg/kg, po; format: ADME, organism-based; parameters: time < 24 hr, dose 5 mg/kg, route oral; details: plasma
Outline: (§1)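 Compound given as a suspension by oral gavage to Sprague–Dawley rats as a single dose (5 mg/kg in the single-dose comparison; doses from 0.1–100 mg/kg in the dose-dependence study).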

Liver microsomes = test: Drug metabolism in rat liver microsomes in presence of S9 fractions; format: ADME, Microsome
Outline: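 Compound incubated with the S-9 fraction of rat liver microsomes to measure in vitro clearance. Primary metabolites formed during the incubation were identified.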

[2] = Half life in Sprague-Dawley rat at 5 mg/kg; format: ADME, organism-based; parameters: dose 5 mg/kg; details: in vivo
[3] = Oral bioavailability in Sprague-Dawley rat at 5 mg/kg; format: ADME, organism-based; details: in vivo
[4] = Cmax in Sprague-Dawley rat at 5 mg/kg, po; format: ADME, organism-based; parameters: dose 5 mg/kg, route oral; details: in vivo; outline: as §1
[5] = Cmax in Sprague-Dawley rat at 100 mg/kg, po; format: ADME, organism-based; parameters: dose 100 mg/kg, route oral; details: in vivo; outline: as §1
[6] = Cmax in Sprague-Dawley rat at 30 mg/kg, po; format: ADME, organism-based; parameters: dose 30 mg/kg, route oral; details: in vivo; outline: as §1
[7] = Cmax in Sprague-Dawley rat at 1 mg/kg, po; format: ADME, organism-based; parameters: dose 1 mg/kg, route oral; details: in vivo; outline: as §1
[8] = Cmax in Sprague-Dawley rat at 2 mg/kg, po; format: ADME, organism-based; parameters: dose 2 mg/kg, route oral; details: in vivo; outline: as §1
[9] = Cmax in Sprague-Dawley rat at 0.3 mg/kg, po; format: ADME, organism-based; parameters: dose 0.3 mg/kg, route oral; details: in vivo; outline: as §1
[10] = Cmax in Sprague-Dawley rat at 0.1 mg/kg, po; format: ADME, organism-based; parameters: dose 0.1 mg/kg, route oral; details: in vivo; outline: as §1
[11] = AUC (0 to 24 hrs) in Sprague-Dawley rat at 100 mg/kg, po; format: ADME, organism-based; parameters: time < 24 hr, dose 100 mg/kg, route oral; details: plasma; outline: as §1
[12] = AUC (0 to 24 hrs) in Sprague-Dawley rat at 30 mg/kg, po; format: ADME, organism-based; parameters: time < 24 hr, dose 30 mg/kg, route oral; details: plasma; outline: as §1
[13] = AUC (0 to 24 hrs) in Sprague-Dawley rat at 2 mg/kg, po; format: ADME, organism-based; parameters: time < 24 hr, dose 2 mg/kg, route oral; details: plasma; outline: as §1
[14] = AUC (0 to 24 hrs) in Sprague-Dawley rat at 1 mg/kg, po; format: ADME, organism-based; parameters: time < 24 hr, dose 1 mg/kg, route oral; details: plasma; outline: as §1
[15] = AUC (0 to 24 hrs) in Sprague-Dawley rat at 0.3 mg/kg, po; format: ADME, organism-based; parameters: time < 24 hr, dose 0.3 mg/kg, route oral; details: plasma; outline: as §1
[16] = AUC (0 to 24 hrs) in Sprague-Dawley rat at 0.1 mg/kg, po; format: ADME, organism-based; parameters: time < 24 hr, dose 0.1 mg/kg, route oral; details: plasma; outline: as §1

Structure (SMILES): CCNC(=O)c1cc(NS(=O)(=O)c2cc(C)c(Cl)cc2Cl)ccc1Oc1cncc(Cl)c1
Drug metabolism (Liver microsomes): Active | half-life [2]: 40 min | bioavailability [3]: 8% | AUC(0-t) at 24 h [1]: 1.6 µM·h

Structure (SMILES): O=S(=O)(Nc1ccc(Oc2cnc3ccccc3c2)c(F)c1)c1ccc(Cl)cc1Cl
Cmax [4]: 4800 nM | AUC(0-t) at 24 h [1]: 82 µM·h

Structure (SMILES): O=S(=O)(Nc1cc(Cl)c(Oc2cnc3ccccc3c2)c(Cl)c1)c1ccc(C(F)(F)F)cc1Cl
Cmax [4]: 8500 nM | AUC(0-t) at 24 h [1]: 112 µM·h

Structure (SMILES): CC(=O)c1cc(NS(=O)(=O)c2ccc(Cl)cc2Cl)ccc1Oc1cnc2ccccc2c1
Cmax [4]: 920 nM | AUC(0-t) at 24 h [1]: 3.4 µM·h

Structure (SMILES): O=S(=O)(Nc1cc(Cl)c(Oc2cnc3ccccc3c2)c(Cl)c1)c1ccc(Cl)cc1Cl [INT131]
Cmax [5]: 6100 nM | Cmax [6]: 4300 nM | Cmax [7]: 390 nM | Cmax [8]: 660 nM | Cmax [9]: 130 nM | Cmax [10]: 80 nM | AUC(0-t) at 24 h [11]: 100 µM·h | AUC(0-t) at 24 h [12]: 71 µM·h | AUC(0-t) at 24 h [13]: 8.3 µM·h | AUC(0-t) at 24 h [14]: 5.1 µM·h | AUC(0-t) at 24 h [15]: 2.6 µM·h | AUC(0-t) at 24 h [16]: 1.1 µM·h | Cmax [4]: 1100 nM | AUC(0-t) at 24 h [1]: 30 µM·h

The remaining lines, values ahead:

AUC(0-t) at 24 h [1]: 4.8 µM·h
Structure (SMILES): O=S(=O)(Nc1cc(Cl)c(Oc2cncc(Cl)c2)c(Cl)c1)c1ccc(Cl)cc1Cl

Cmax [4]: 11000 nM | AUC(0-t) at 24 h [1]: 105 µM·h
Structure (SMILES): O=S(=O)(Nc1ccc(Oc2cnc3ccccc3c2)c(Cl)c1)c1ccc(Cl)cc1Cl

AUC(0-t) at 24 h [1]: 31 µM·h
Structure (SMILES): N#Cc1cc(NS(=O)(=O)c2ccc(Cl)cc2Cl)ccc1Oc1cncc(Cl)c1
